In ChEMBL document CHEMBL1139977, “Synthesis and RET protein kinase inhibitory activity of 3-arylureidobenzylidene-indolin-2-ones” (Bioorg Med Chem Lett, 2007) one finds Activity and IC50 data, which are given here for 15 compounds.

For one test, the system named is NIH3T3MEN2A. Briefly: Reversion of RET C634R mutant oncogene-transformed morphologic phenotype of mouse NIH3T3MEN2A cells at 10 uM after 72 hrs. The format is functional, cell-based.
The nature of test [1]: Antiproliferative activity against RET C634R mutant oncogene-transformed mouse NIH3T3MEN2A after 72 hrs. The format is functional. In a few lines: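 Cells kept at 37 °C in 10% CO2 in DMEM. NIH3T3MEN2A were grown with 5% serum; parental NIH3T3 and NIH3T3H-RAS with 10% calf serum. Compounds were dissolved in DMSO and diluted in medium to 0.5% solvent final.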
Test [2] has as its system NIH3T3. Briefly: Antiproliferative activity against H-RAS transformed mouse NIH3T3 cells after 72 hrs. Conditions: NIH3T3, 72 h.
The subject of test [3] is NIH3T3. Briefly: Antiproliferative activity against mouse NIH3T3 after 72 hrs. To be noted: NIH3T3, 72 h.
The target in test [4] is T1, Proto-oncogene tyrosine-protein kinase receptor Ret (Homo sapiens, UniProt P07949). The experiment in a line: Inhibition of RET in mouse NIH3T3MEN2A cells. It counts as cell-based.
The target in test [5] is T1, Proto-oncogene tyrosine-protein kinase receptor Ret. The experiment in a line: Inhibition of RET in mouse NIH3T3MEN2A cells up to 3 uM. The format is cell-based. In a few lines:
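NIH3T3MEN2A cells (DMEM with 5% serum, 37 °C, 10% CO2) were exposed to vehicle or a range of concentrations for 24 h, with DMSO at 0.5% final. Whole-cell lysates were Western blotted for Ret autophosphorylation with anti-pTyr (4G10) and anti-pRet-Tyr1062 antibodies, and Ret protein expression was also probed.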

Activity calls are given as the source filed them. The calls are words filed in the database; no cut-off is given here.

As a reminder, the IC50 is the concentration that gives 50% inhibition.

T1 sequence (P07949 whole entry): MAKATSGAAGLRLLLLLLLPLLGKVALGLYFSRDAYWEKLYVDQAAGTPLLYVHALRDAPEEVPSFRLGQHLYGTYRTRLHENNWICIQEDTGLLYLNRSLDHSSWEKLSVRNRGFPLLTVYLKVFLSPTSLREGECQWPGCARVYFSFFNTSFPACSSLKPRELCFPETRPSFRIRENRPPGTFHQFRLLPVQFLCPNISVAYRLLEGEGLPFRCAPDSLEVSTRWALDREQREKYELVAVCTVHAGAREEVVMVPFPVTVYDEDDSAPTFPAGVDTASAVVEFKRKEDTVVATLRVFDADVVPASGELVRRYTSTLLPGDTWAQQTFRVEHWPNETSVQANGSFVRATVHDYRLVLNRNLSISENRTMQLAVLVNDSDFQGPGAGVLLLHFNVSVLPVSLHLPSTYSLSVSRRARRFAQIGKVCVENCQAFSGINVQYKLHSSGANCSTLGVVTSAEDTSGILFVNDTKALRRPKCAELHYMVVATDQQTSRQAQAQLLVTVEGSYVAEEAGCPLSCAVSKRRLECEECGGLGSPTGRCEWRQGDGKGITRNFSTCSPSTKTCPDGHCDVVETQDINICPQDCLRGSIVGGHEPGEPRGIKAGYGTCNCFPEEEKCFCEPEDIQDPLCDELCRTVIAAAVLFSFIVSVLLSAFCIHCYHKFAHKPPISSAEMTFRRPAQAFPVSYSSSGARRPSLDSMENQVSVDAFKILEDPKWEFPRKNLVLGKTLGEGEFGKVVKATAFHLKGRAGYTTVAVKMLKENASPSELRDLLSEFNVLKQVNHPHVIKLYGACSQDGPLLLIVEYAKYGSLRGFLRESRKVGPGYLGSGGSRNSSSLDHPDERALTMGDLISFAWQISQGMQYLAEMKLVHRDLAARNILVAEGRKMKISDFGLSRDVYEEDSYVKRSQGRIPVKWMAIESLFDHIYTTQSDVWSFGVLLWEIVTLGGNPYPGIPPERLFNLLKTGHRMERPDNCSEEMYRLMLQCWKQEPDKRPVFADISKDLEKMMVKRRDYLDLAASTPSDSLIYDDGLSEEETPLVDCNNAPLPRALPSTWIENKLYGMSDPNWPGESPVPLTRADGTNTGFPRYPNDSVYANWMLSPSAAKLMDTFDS

Consider `COc1cc2c(cc1OC)/C(=C\c1ccc(C(=O)Nc3ccccc3)cc1)C(=O)N2`, for which, in the test with NIH3T3MEN2A, the result was inactive. The IC50 in test [1] worked out at 12.2 µM.
The corresponding values for `COc1cc2c(cc1OC)/C(=C\c1ccc(NC(=O)Nc3ccc(F)cc3)cc1)C(=O)N2` are “inactive” and 6.1 µM.
The corresponding values for `O=C(Nc1ccccc1)Nc1ccc(/C=C2\C(=O)Nc3ccccc32)cc1` are “inactive” and above 40 µM.
In the case of `COc1cc2c(cc1OC)/C(=C\c1ccc(O)cc1)C(=O)N2`, the result in the test on NIH3T3MEN2A was Active. For the same compound, the IC50 in test [1] is 3.6 µM; in the test with NIH3T3 [2] it was 19.7 µM; in the test on NIH3T3 [3], 16.3 µM; in test [4], 0.17 µM.
With `COc1cc2c(cc1OC)/C(=C\c1ccc(NC(=O)Nc3ccc(N(C)C)cc3)cc1)C(=O)N2`, the outcome in the test on NIH3T3MEN2A was inactive. Further, in test [1], the IC50 is above 40 µM.
Take `COc1cc2c(cc1OC)/C(=C\c1ccc(NC(=O)Nc3ccccc3)cc1)C(=O)N2`: the outcome with NIH3T3MEN2A was Active. In addition, the results for the IC50 (in test [1]; in the test with NIH3T3 [2]; in the test with NIH3T3 [3]) were 4.6 µM, 8.7 µM and 14 µM, respectively.
As to `COc1cc2c(cc1OC)/C(=C\c1ccc(NC(=O)N3CCN(C)CC3)cc1)C(=O)N2`, in the test with NIH3T3MEN2A, the outcome was Active. For the same compound, the IC50 in test [1] is 15.8 µM; in test [4], above 3 µM.
Turning to `COc1cc2c(cc1OC)C(Cc1ccc(NC(=O)Nc3ccccc3)cc1)C(=O)N2` (stereo unspecified), in the test on NIH3T3MEN2A, the result was inactive. In test [1], half-maximal inhibition (IC50) was put at 21.5 µM.
Turning to `COc1cc2c(cc1OC)/C(=C\c1ccc(NC(=O)Nc3ccncc3)cc1)C(=O)N2`, the result with NIH3T3MEN2A was inactive. In addition, it took 4.7 µM to reach half-maximal inhibition in test [1] (IC50).
In the case of `COc1cc2c(cc1OC)N(C)C(=O)/C2=C/c1ccc(NC(=O)Nc2ccccc2)cc1`, in the test with NIH3T3MEN2A, the result was Active. The IC50 in test [1] came out at 4.1 µM; in the test on NIH3T3 [2], 5.4 µM; in the test with NIH3T3 [3] it was 6.6 µM. The result in test [5] was inactive.
In the case of `COc1ccc(NC(=O)Nc2ccc(/C=C3/C(=O)Nc4cc(OC)c(OC)cc43)cc2)cc1`, the outcome in the test on NIH3T3MEN2A was Active. The IC50 came to 3.6 µM in test [1], 12.3 µM in the test with NIH3T3 [2] and 14.7 µM in the test on NIH3T3 [3].
Turning to `O=C(Nc1ccccc1)Nc1ccc(/C=C2\C(=O)N(O)c3ccccc32)cc1`, the outcome in the test on NIH3T3MEN2A was inactive. Moreover, in test [1], the IC50 was 7.5 µM.
On the same counts, the results for `O=C(Nc1ccccc1)Nc1ccc(/C=C2\C(=O)Nc3ccc(Cl)cc32)cc1` are “inactive” and above 40 µM.
For the compound `COc1cc2c(cc1OC)/C(=C\c1ccc(NC(=O)Nc3ccc4c(c3)OCO4)cc1)C(=O)N2`, in the test on NIH3T3MEN2A, the outcome was inactive. In test [1], the IC50 amounted to 19.4 µM.
As to `O=C(Nc1ccccc1)Nc1ccc(/C=C2/C(=O)Nc3ccccc32)cc1`, the outcome in the test with NIH3T3MEN2A was inactive. The compound further displayed an IC50 in test [1] of 10 µM.
